# Assay results reported in ChEMBL document CHEMBL2010768, “Optimization of Potent Inhibitors of P. falciparum Dihydroorotate Dehydrogenase for the Treatment of Malaria” (ACS Med Chem Lett, 2011).
# Active and inactive are the calls of the source. No cut-off for these calls is given here.
# Columns and labels:
# [1] = target: T1, Dihydroorotate dehydrogenase (Plasmodium falciparum, UniProt Q54A96); test: Inhibition of Plasmodium falciparum DHODH after 20 mins by 2,6-dichloroindophenol-reduction based assay
# T1 sequence (Q54A96 whole entry): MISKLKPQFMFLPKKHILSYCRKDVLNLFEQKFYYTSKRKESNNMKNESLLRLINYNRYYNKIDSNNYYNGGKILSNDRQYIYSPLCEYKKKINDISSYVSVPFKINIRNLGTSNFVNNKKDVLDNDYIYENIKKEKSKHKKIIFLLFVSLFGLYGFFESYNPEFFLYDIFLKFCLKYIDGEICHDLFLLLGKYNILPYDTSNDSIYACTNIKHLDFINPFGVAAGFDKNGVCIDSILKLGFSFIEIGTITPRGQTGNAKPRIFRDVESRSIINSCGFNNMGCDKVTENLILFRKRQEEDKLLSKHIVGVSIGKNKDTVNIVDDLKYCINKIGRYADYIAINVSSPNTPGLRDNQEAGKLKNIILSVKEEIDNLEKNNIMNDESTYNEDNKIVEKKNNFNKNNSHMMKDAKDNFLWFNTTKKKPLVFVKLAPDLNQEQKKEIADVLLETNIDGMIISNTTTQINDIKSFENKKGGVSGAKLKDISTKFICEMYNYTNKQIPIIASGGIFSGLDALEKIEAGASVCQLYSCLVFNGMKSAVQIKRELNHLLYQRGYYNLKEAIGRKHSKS
# Plasmodium berghei = test: Inhibition of Plasmodium berghei DHODH after 20 mins by 2,6-dichloroindophenol-reduction based assay
# Plasmodium vivax = test: Inhibition of Plasmodium vivax DHODH after 20 mins by 2,6-dichloroindophenol-reduction based assay
# Plasmodium falciparum [2] = test: Antiplasmodial activity against Plasmodium falciparum 3D7 infected in […] after 72 hrs by SYBR green assay; assay type: functional, organism-based; conditions: 3D7, 72 h
# Plasmodium falciparum [3] = test: Antiplasmodial activity against Plasmodium falciparum Dd2 infected in […] after 72 hrs by SYBR green assay; assay type: functional, organism-based; conditions: Dd2, 72 h
# [4] = Cytotoxicity against human RPTEC after 4 days by alamar blue assay; assay type: cell-based; conditions: RPTEC cells, read-out: LC50
# [5] = Clearance in human liver microsomes by LC-MS/MS analysis; assay type: ADME, Microsome
# Summary of the method: (§1)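 Liver microsome incubation. Predicted clearance is derived from a well-stirred model corrected for microsomal and protein binding.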
# [6] = Clearance in mouse liver microsomes by LC-MS/MS analysis; assay type: ADME, Microsome; summary of the method: as §1
# [7] = target: Dihydroorotate dehydrogenase (quinone), mitochondrial (Homo sapiens, UniProt Q02127); test: Inhibition of human DHODH after 20 mins by 2,6-dichloroindophenol-reduction based assay
# Dihydroorotate dehydrogenase (quinone), mitochondrial, sequence (Q02127 whole entry): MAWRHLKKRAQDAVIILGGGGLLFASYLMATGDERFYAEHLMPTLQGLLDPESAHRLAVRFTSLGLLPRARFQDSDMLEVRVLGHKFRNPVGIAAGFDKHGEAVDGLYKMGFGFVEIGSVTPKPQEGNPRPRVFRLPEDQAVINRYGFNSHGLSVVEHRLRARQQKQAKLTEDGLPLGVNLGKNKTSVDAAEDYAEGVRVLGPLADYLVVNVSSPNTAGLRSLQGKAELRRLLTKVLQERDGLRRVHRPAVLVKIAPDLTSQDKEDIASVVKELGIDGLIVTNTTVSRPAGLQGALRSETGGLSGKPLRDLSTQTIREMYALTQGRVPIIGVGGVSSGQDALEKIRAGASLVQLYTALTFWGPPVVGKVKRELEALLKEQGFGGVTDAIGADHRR
SMILES,IC50 [1] [nM],inhibition (Plasmodium berghei),inhibition (Plasmodium vivax),IC50 (Plasmodium falciparum [2]) [nM],IC50 (Plasmodium falciparum [3]) [nM],CLhep predicted [5] [mL/min/kg],CLhep predicted [6] [mL/min/kg],IC50 [7] [nM],CC50 at 96 h [4] [nM]
Cc1nc2ccccc2n1-c1ccc(C(=O)NC2CC2)s1,80,–,–,90,110,–,–,–,> 62000
CNC(=O)c1ccc(-n2cnc3ccccc32)s1,1080,–,–,280,420,–,–,–,> 62000
Cc1nc2ccc(F)cc2n1-c1ccc(C(=O)NC2CC2)s1,111,Active,Active,93,113,< 4,> 72,–,–
Cc1nc2c(N(C)C)cccc2n1-c1ccc(C(=O)NC2CC2)s1,181,Active,Active,75,159,–,–,–,–
Cc1ccc2c(c1)nc(C)n2-c1ccc(C(=O)NC2CC2)s1,56,Active,Active,87,130,8,> 72,–,–
O=C(NC1CC1)c1ccc(-n2cnc3ccccc32)s1,60,–,–,80,90,–,–,–,> 62000
Cc1nc2c(F)cccc2n1-c1ccc(C(=O)NC2CC2)s1,34,Active,Active,8,6,< 4,37,–,–
Cc1nc2cc(C(F)(F)F)ccc2n1-c1ccc(C(=O)NC2CC2)s1,28,Active,Active,20,28,4,> 72,–,–
O=C(NC1CCCC1)c1ccc(-n2cnc3ccccc32)s1,2510,–,–,4400,5500,–,–,–,–
Cc1nc2c(Cl)cc(F)cc2n1-c1ccc(C(=O)NC2CC2)s1,25,Active,Active,12,13,5,42,> 30000,–
CN(C)c1nc2ccccc2n1-c1ccc(C(=O)NC2CC2)s1,5600,–,–,> 1000,> 1000,–,–,–,> 62000
Cc1nc2c(Br)cccc2n1-c1ccc(C(=O)NC2CC2)s1,21,Active,Active,4,7,5,26,–,–
Cc1nc2ccc(OC(F)(F)F)cc2n1-c1ccc(C(=O)NC2CC2)s1,52,Active,Active,36,53,10,41,–,–
O=C(NC1CCC1)c1ccc(-n2cnc3ccccc32)s1,420,–,–,410,440,–,–,–,> 62000
CCCCNC(=O)c1ccc(-n2cnc3ccccc32)s1,–,–,–,> 20000,7300,–,–,> 30000,–
CCNC(=O)c1ccc(-n2cnc3ccccc32)s1,140,–,–,100,150,–,–,–,> 62000
CC(C)NC(=O)c1ccc(-n2cnc3ccccc32)s1,680,–,–,560,810,–,–,–,> 62000
Cc1cc(F)c2c(c1)ncn2-c1ccc(C(=O)NC2CC2)s1,95,Active,Active,36,60,11,> 72,7300,–
CCc1nc2ccccc2n1-c1ccc(C(=O)NC2CC2)s1,110,–,–,120,180,–,–,–,> 62000
NC(=O)c1ccc(-n2cnc3ccccc32)s1,> 30000,–,–,> 40000,> 30000,–,–,–,–
Cc1nc2ccc(C(F)(F)F)cc2n1-c1ccc(C(=O)NC2CC2)s1,92,Active,Active,56,96,8,68,–,–
O=C(NC1CC1)c1ccc(-n2c(=O)[nH]c3ccccc32)s1,> 30000,–,–,> 5000,> 5000,–,–,–,–

# Now from value to compound, other results behind:
IC50 [1] [nM],inhibition (Plasmodium berghei),inhibition (Plasmodium vivax),IC50 (Plasmodium falciparum [2]) [nM],IC50 (Plasmodium falciparum [3]) [nM],CLhep predicted [5] [mL/min/kg],CLhep predicted [6] [mL/min/kg],IC50 [7] [nM],SMILES,CC50 at 96 h [4] [nM]
28,Active,Active,128,113,–,–,–,Cc1nc2c(OCC(F)F)cccc2n1-c1ccc(C(=O)NC2CC2)s1,–
49,Active,Active,78,102,–,–,–,Cc1nc2cc(Cl)ccc2n1-c1ccc(C(=O)NC2CC2)s1,–
32,Active,Active,10,17,12,> 72,–,Cc1cc(F)c2nc(C)n(-c3ccc(C(=O)NC4CC4)s3)c2c1,–
62,Active,Active,17,8,10,> 72,14900,O=C(NC1CC1)c1ccc(-n2cnc3c(F)cccc32)s1,–
> 30000,–,–,> 40000,> 40000,–,–,–,CN(C)C(=O)c1ccc(-n2cnc3ccccc32)s1,–
21,Active,Active,5,6,< 4,19,–,Cc1nc2c(Cl)cccc2n1-c1ccc(C(=O)NC2CC2)s1,–
35,Active,Active,8,18,7,> 72,5600,O=C(NC1CC1)c1ccc(-n2cnc3c(Cl)cc(F)cc32)s1,–
17,Active,Active,4,4,10,> 72,3100,Cc1cc(F)c2ncn(-c3ccc(C(=O)NC4CC4)s3)c2c1,–
39,Active,Active,10,22,10,66,–,Cc1cccc2c1nc(C)n2-c1ccc(C(=O)NC2CC2)s1,–
19,Active,Active,12,12,8,> 72,17200,O=C(NC1CC1)c1ccc(-n2cnc3cc(C(F)(F)F)ccc32)s1,–
56,Active,Active,33,74,10,> 72,–,Cc1ccc2nc(C)n(-c3ccc(C(=O)NC4CC4)s3)c2c1,–
609,Active,Active,143,290,6,> 72,–,Cc1cccc2nc(C)n(-c3ccc(C(=O)NC4CC4)s3)c12,–
